Test results: ChEMBL document CHEMBL1122268, “Mechanism of action of 2',5-difluoro-1-arabinosyluracil” (J Med Chem, 1983)
pEC50, pKi: −log10 of the molar value. Blank lines part the entries; values can stand above or below the compound they belong to.

Assays:
[1] = molecular target: Lacticaseibacillus casei; experiment: Inhibition of dTMP synthetase in the absence of CH2-H4 folate Lactobacillus casei; type: functional
[2] = tested on: L5178Y; experiment: The growth inhibition of L5178Y cell line; type: functional, cell-based; conditions: Mus musculus
[3] = tested on: P815; experiment: The growth inhibition of P815 cell line; type: functional, cell-based; conditions: Mus musculus
[4] = tested on: S49; experiment: The growth inhibition of S-49 mouse lymphoma cells; type: functional, cell-based
Outline: (§1)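 S-49 or thymidine kinase-deficient S-49/TK⁻ cells in 1 mL DMEM with 10% heat-inactivated horse serum plus inhibitor, 37 °C, 10% CO2, 72 h; cell density counted daily by Coulter counter; EC50 = concentration halving growth rate relative to untreated controls.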

[5] = tested on: S49; experiment: Reduction of deoxy-Adenosinetriphosphate pool after 1 hour incubation in S-49 cells(2 X 10e 5) at a concentration of 16.5 uM; type: functional, Mus musculus
Outline: (§2)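 Mouse lymphoma S-49 suspension cultures at 2 × 10^5 cells/mL in DMEM with 10% heat-inactivated horse serum, 37 °C, exposed to 16.5 μM drug; dATP, dCTP, dGTP, dTTP pool sizes measured at 1 h (dTTP also 4 h), expressed as percent of original value.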

[6] = tested on: S49; experiment: Reduction of deoxy-[…] pool after 1 hour incubation in S-49 cells(2 X 10e 5) at a concentration of 16.5 uM; type: functional, Mus musculus; outline: as §2
[7] = tested on: S49; experiment: Reduction of deoxy-Thymidinetriphosphate pool after 1 hour incubation in S-49 cells(2 X 10e 5) at a concentration of 16.5 uM; type: functional, Mus musculus; outline: as §2
[8] = tested on: S49; experiment: Reduction of deoxy-Thymidinetriphosphate pool after 4 hour incubation in S-49 cells(2 X 10e 5) at a concentration of 16.5 uM; type: functional, Mus musculus; outline: as §2
[9] = tested on: S49; experiment: Reduction of deoxy-Cytidinetriphosphate pool after 1 hour incubation in S-49 cells(2 X 10e 5) at a concentration of 16.5 uM; type: functional, Mus musculus; outline: as §2
[10] = tested on: S49; experiment: The growth inhibition of thymidine kinase deficient S-49 cells; type: functional, cell-based; conditions: Mus musculus; outline: as §1
[11] = tested on: Thymidylate synthase (Lactobacillus casei); experiment: Rate constant for the inactivation of DTMP synthetase in the presence of cofactor CH2-H4 folate

pKi [1]: 5.48
SMILES: O=c1[nH]c(=O)n([C@@H]2O[C@H](COP(=O)(O)O)[C@@H](O)[C@@H]2F)cc1F

Rate constant [11]: 2.4 min⁻¹
SMILES: O=c1[nH]c(=O)n([C@H]2O[C@@H](CO)[C@H](O)[C@H]2F)cc1F
pEC50 [2]: 5.42 | pEC50 [3]: 5.59 | pEC50 [4]: 5.48 | Decrease [5]: 90% | Decrease [6]: < 20% | Decrease [7]: 80% | Decrease [8]: 40% | Increase [9]: 172% | pEC50 [10]: 3.40

pKi [1]: 6.72
SMILES: O=c1[nH]c(=O)n([C@H]2C[C@H](O)[C@@H](COP(=O)(O)O)O2)cc1Cl

pKi [1]: 5.64
SMILES: O=c1ccn([C@H]2C[C@H](O)[C@@H](COP(=O)(O)O)O2)c(=O)[nH]1 [DEOXYURIDINE MONOPHOSPHATE]
